According to ChEMBL document CHEMBL3769366, “Novel tricyclic pyrazolo[1,5-d][1,4]benzoxazepin-5(6H)-one: Design, synthesis, model and use as hMAO-B inhibitors” (Bioorg Med Chem, 2016):

Experiments:
[1] = target: T1, Amine oxidase [flavin-containing] A (Homo sapiens, UniProt P21397); assay: (§1) Inhibition of recombinant human microsomal MAO-A expressed in baculovirus-infected insect cells using p-tyramine as substrate assessed as H2O2 production at 60 uM pretreated for 15 mins followed by addition of Amplex Red, horseradish peroxidase and substrate measured for 15 mins by fluorimetric method; details: 0.25 h
T1 sequence (P21397 whole entry): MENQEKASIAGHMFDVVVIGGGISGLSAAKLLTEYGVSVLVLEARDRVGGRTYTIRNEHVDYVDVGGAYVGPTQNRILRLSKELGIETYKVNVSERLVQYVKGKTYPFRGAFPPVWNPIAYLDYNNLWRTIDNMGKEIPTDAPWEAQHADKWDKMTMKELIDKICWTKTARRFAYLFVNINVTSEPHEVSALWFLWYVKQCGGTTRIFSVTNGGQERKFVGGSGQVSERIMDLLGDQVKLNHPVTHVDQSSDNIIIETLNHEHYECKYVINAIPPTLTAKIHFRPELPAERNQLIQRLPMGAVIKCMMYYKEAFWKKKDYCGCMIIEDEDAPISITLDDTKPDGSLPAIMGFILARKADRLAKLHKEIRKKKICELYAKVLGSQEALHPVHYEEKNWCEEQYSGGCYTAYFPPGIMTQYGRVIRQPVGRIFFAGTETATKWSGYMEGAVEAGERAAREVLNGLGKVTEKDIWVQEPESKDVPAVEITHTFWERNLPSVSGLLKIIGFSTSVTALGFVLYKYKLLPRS
Method in brief: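 Human MAO-A from microsomes of insect cells infected with recombinant baculovirus, 1.1 µg protein, adjusted to a rate of 165 pmol p-tyramine/min. Inhibitors in 0.05 M sodium phosphate pH 7.4, preincubated 15 min at 37 °C. Reaction started with 200 µM Amplex Red, 1 U/mL HRP and 1 mM p-tyramine. H2O2-derived resorufin fluorescence (ex 545/em 590 nm) read over 15 min at 37 °C, linear phase.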

[2] = target: T2, Amine oxidase [flavin-containing] B (Homo sapiens, UniProt P27338); assay: as §1, with “MAO-B” for “MAO-A”; details: 0.25 h
T2 sequence (P27338 whole entry): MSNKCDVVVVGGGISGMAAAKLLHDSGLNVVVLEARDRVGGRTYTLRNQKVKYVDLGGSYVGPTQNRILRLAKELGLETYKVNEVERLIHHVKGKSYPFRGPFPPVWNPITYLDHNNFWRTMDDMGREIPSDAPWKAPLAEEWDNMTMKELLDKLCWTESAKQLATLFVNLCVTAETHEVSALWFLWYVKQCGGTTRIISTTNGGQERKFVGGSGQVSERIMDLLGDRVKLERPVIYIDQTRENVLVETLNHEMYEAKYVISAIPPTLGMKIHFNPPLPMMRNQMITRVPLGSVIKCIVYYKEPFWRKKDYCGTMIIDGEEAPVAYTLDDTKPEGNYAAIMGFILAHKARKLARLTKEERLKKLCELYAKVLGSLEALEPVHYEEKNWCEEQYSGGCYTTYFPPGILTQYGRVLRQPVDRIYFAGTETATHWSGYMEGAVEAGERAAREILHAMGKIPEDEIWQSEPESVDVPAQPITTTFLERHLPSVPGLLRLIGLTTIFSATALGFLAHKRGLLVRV

[3] = target: T1, Amine oxidase [flavin-containing] A; assay: Inhibition of recombinant human microsomal MAO-A expressed in baculovirus-infected insect cells using p-tyramine as substrate assessed as H2O2 production pretreated for 15 mins followed by addition of Amplex Red, horseradish peroxidase and substrate measured for 15 mins by fluorimetric method
[4] = target: T2, Amine oxidase [flavin-containing] B; assay: Inhibition of recombinant human microsomal MAO-B expressed in baculovirus-infected insect cells using p-tyramine as substrate assessed as H2O2 production pretreated for 15 mins followed by addition of Amplex Red, horseradish peroxidase and substrate measured for 15 mins by fluorimetric method; assay type: cell-based
Homo sapiens = species on record: Homo sapiens; assay: Selectivity index, ratio of IC50 for recombinant human microsomal MAO-A to recombinant human microsomal MAO-B

SMILES | inhibition (INH) [1] | INH [2] | IC50 [3] | IC50 [4] | Ratio IC50 (Homo sapiens)
Cc1ccccc1C1=NN2C(=O)COc3ccccc3C2C1 (stereo not given) | Not Active | Not Active | – | – | –
Cc1ccc(C2=NN3C(=O)COc4ccc(Cl)cc4C3C2)cc1 (stereo not given) | – | – | 3900 nM | 1630 nM | 2.4
CC1Oc2ccccc2C2CC(c3ccccc3)=NN2C1=O (stereo not given) | Not Active | – | – | 34700 nM | 1.7
O=C1COc2ccccc2C2CC(c3ccc(F)cc3)=NN12 (stereo not given) | Not Active | – | – | 1780 nM | 33.7
CC1Oc2ccccc2C2CC(c3ccccc3Cl)=NN2C1=O (stereo not given) | – | – | 4050 nM | 348 nM | 11.7
O=C1COc2ccccc2C2CC(c3ccccc3Cl)=NN12 (stereo not given) | – | – | 55700 nM | 1320 nM | 42.1
Cc1ccc(C2=NN3C(=O)C(C)Oc4ccccc4C3C2)cc1 (stereo not given) | Not Active | – | – | 45200 nM | 1.3
COc1ccc(C2=NN3C(=O)COc4c(Br)cc(Br)cc4C3C2)cc1 (stereo not given) | – | – | 4760 nM | 467 nM | 10.2
C#CCN(C)[C@H](C)Cc1ccccc1 [SELEGILINE] | Not Active | – | – | – | –
CC(C)c1ccc(C2=NN3C(=O)COc4ccccc4C3C2)cc1 (stereo not given) | Not Active | – | – | 3520 nM | 17
O=C1COc2ccc(Cl)cc2C2CC(c3ccc(Cl)cc3)=NN12 (stereo not given) | – | – | 4710 nM | 504 nM | 9.3
O=C1COc2ccc(Cl)cc2C2CC(c3ccccc3F)=NN12 (stereo not given) | Not Active | – | – | 584 nM | 103
COc1ccc(C2=NN3C(=O)COc4ccc(Cl)cc4C3C2)cc1 (stereo not given) | Not Active | – | – | 2720 nM | 22
Cc1ccc(C2=NN3C(=O)COc4ccccc4C3C2)cc1 (stereo not given) | Not Active | Not Active | – | – | –
O=C1COc2ccccc2C2CC(c3ccc(Cl)cc3)=NN12 (stereo not given) | – | Not Active | 53300 nM | – | 0.9
CC1Oc2ccccc2C2CC(c3ccc(F)cc3)=NN2C1=O (stereo not given) | Not Active | – | – | 221 nM | 271
O=C1COc2ccccc2C2CC(c3ccccc3)=NN12 (stereo not given) | – | – | 2190 nM | 2880 nM | 0.8
COc1ccc(C2=NN3C(=O)COc4ccccc4C3C2)cc1 (stereo not given) | Not Active | Not Active | – | – | –
O=C1COc2ccc(Cl)cc2C2CC(c3ccccc3)=NN12 (stereo not given) | Not Active | – | – | 2570 nM | 23.4
O=C1COc2ccc(Cl)cc2C2CC(c3ccc(F)cc3)=NN12 (stereo not given) | – | – | 4650 nM | 242 nM | 19.2
COc1ccc(C2=NN3C(=O)C(C)Oc4ccccc4C3C2)cc1 (stereo not given) | Not Active | Not Active | – | – | –
CC1Oc2ccccc2C2CC(c3ccc(Cl)cc3)=NN2C1=O (stereo not given) | Not Active | – | – | 452 nM | 133
